In ChEMBL document CHEMBL2385079, “Design, synthesis and pharmacological characterization of analogs of 2-aminoethyl diphenylborinate (2-APB), a known store-operated calcium channel blocker, for inhibition of TRPV6-mediated calcium transport” (Bioorg Med Chem, 2013):
pIC50: −log10 of the molar value. Calls of active or inactive are those of the source. The rule behind the calls is not given here.

How the values were obtained:
ORAI 1/2/3 [1] = target: T1, ORAI 1/2/3 (Homo sapiens, UniProt Q96D31+Q96SN7+Q9BRQ5); experiment: Inhibition of ORAl1/2/3 in HEK293 cells assessed as inhibition of Ca2+ influx after 10 mins by FLIPR assay in presence of thapsigargin; assay type: cell-based
Outline: (§1)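 Untransfected HEK293 cells plated at 40,000 cells/well, used after 36 h and loaded 1 h at 37 °C with Calcium-5 dye in nominally Ca2+-free modified Krebs buffer (117 mM NaCl, 4.8 mM KCl, 1 mM MgCl2, 10 mM HEPES). After a 50 s baseline, compound is added together with 1 µM thapsigargin for 10 min. Ca2+ or Cd2+ is then added, and the rate of fluorescence rise is read by FLIPR Tetra (ex 470–495, em 515–575 nm). IC50 is the mean of six experiments.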

[2] = target: T2, Transient receptor potential cation channel subfamily V member 6 (Homo sapiens, UniProt Q9H1D0); experiment: Inhibition of human TRPV6 transfected in HEK293 cells assessed as inhibition of Cd2+ influx after 5 mins by FLIPR assay; assay type: cell-based
T2 sequence (Q9H1D0 whole entry): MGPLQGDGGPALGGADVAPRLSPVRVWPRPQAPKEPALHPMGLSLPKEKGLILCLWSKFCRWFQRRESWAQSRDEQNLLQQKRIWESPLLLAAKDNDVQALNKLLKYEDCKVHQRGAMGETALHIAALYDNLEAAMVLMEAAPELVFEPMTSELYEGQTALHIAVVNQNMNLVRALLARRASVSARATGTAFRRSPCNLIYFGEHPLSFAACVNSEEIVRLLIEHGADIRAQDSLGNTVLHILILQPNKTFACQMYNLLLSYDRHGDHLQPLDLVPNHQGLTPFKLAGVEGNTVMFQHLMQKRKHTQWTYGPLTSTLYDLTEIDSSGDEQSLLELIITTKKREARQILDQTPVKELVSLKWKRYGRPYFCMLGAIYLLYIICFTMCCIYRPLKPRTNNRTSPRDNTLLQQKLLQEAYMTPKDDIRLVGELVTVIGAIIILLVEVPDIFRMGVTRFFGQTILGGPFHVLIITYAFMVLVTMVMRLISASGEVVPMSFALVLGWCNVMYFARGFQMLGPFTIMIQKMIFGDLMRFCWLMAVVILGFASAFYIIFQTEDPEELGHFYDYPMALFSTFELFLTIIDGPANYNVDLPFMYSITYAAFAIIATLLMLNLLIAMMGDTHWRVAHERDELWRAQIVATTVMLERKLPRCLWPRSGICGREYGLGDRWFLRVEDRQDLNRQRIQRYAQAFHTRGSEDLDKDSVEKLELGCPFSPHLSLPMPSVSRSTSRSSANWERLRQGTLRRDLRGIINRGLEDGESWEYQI
Outline: (§2)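 HEK293 clone stably expressing RFP-tagged hTRPV6, made by Lipofectamine transfection, G418 selection and picking of red-fluorescent single-cell colonies. Cells plated at 40,000/well and used after 36 h, then loaded 1 h at 37 °C with Calcium-5 in nominally Ca2+-free Krebs buffer. After a 50 s baseline, compound is given for 5 min. Then 2 mM CaCl2 or 50 µM CdCl2 is added, and the initial rate of fluorescence increase is read by FLIPR Tetra. IC50 is the average of six independent experiments.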

[3] = target: T2, Transient receptor potential cation channel subfamily V member 6; experiment: Inhibition of human TRPV6 transfected in HEK293 cells assessed as inhibition of Ca2+ influx after 5 mins by FLIPR assay; assay type: cell-based; outline: as §2
ORAI 1/2/3 [4] = target: T1, ORAI 1/2/3; experiment: Inhibition of ORAl1/2/3 in HEK293 cells assessed as inhibition of Cd2+ influx after 10 mins by FLIPR assay in presence of thapsigargin; assay type: cell-based; outline: as §1
ORAI 1/2/3 [5] = target: T1, ORAI 1/2/3; experiment: Inhibition of ORAl1/2/3 in HEK293 cells assessed as inhibition of Cd2+ influx up to 500 uM after 10 mins by FLIPR assay in presence of thapsigargin; assay type: cell-based; outline: as §1
ORAI 1/2/3 [6] = target: T1, ORAI 1/2/3; experiment: Inhibition of ORAl1/2/3 in HEK293 cells assessed as inhibition of Ca2+ influx up to 500 uM after 10 mins by FLIPR assay in presence of thapsigargin; assay type: cell-based; outline: as §1
[7] = target: T3, Transient receptor potential cation channel subfamily V member 6 (Homo sapiens) (UniProt Q9H1D0); experiment: Inhibition of human TRPV6 transfected in HEK293 cells assessed as inhibition of Cd2+ influx up to 500 uM after 5 mins by FLIPR assay; assay type: cell-based; outline: as §2
T3 sequence (whole entry): T2 sequence (Q9H1D0 whole entry)

[8] = target: T3, Transient receptor potential cation channel subfamily V member 6 (Homo sapiens); experiment: Inhibition of human TRPV6 transfected in HEK293 cells assessed as inhibition of Ca2+ influx up to 500 uM after 5 mins by FLIPR assay; assay type: cell-based; outline: as §2
[9] = target: T2, Transient receptor potential cation channel subfamily V member 6; experiment: Inhibition of human TRPV6 transfected in HEK293 cells; assay type: cell-based; outline: as §2
[10] = Stability of the compound in CHCl3 by NMR analysis; assay type: physicochemical
HEK293 = experiment: Selectivity ratio of IC50 for ORAl1/2/3 in HEK293 cells to IC50 for human TRPV6 transfected in HEK293 cells; assay type: cell-based
[11] = target: T3, Transient receptor potential cation channel subfamily V member 6 (Homo sapiens); experiment: Ratio of 2-APB IC50 to compound IC50 for human TRPV6

Compound	IC50 (ORAI 1/2/3 [1])	pIC50 [2]	pIC50 [3]	IC50 (ORAI 1/2/3 [4])	further results
COc1ccccc1[B-]1(c2ccccc2OC)[NH2+]CCO1	11.6 µM	3.38	< 3.30	10.5 µM	–
OB(O)c1ccccc1	–	–	–	–	inhibition (ORAI 1/2/3 [5]): inactive; inhibition (ORAI 1/2/3 [6]): inactive; inhibition [7]: inactive; inhibition [8]: inactive
OB(c1ccc(C(F)(F)F)cc1)c1ccc(C(F)(F)F)cc1	7.6 µM	4.95	4.97	9.5 µM	–
c1ccc([B-]2(c3ccccc3)OCC[N+]23CCNCC3)cc1	6 µM	4.61	4.82	2.2 µM	–
CB(O)O [METHANE BORONIC ACID]	> 500 µM	–	–	> 500 µM	inhibition [7]: inactive; inhibition [8]: inactive
COc1ccccc1B(O)c1ccccc1OC	13.2 µM	< 3.30	< 3.30	11.8 µM	–
C[N+]1(C)CCO[B-]1(c1ccccc1)c1ccccc1	8.9 µM	4.70	4.20	5.1 µM	–
OB(c1ccccc1)c1ccccc1 [DIPHENYL BORINIC ACID]	9.8 µM	4.50	4.72	8.7 µM	–
OB(O)O	–	–	–	–	inhibition (ORAI 1/2/3 [5]): inactive; inhibition (ORAI 1/2/3 [6]): inactive; inhibition [7]: inactive; inhibition [8]: inactive
FC(F)(F)c1ccc([B-]2(c3ccc(C(F)(F)F)cc3)[NH2+]CCO2)cc1	2.1 µM	4.86	4.79	3.2 µM	–
Brc1ccc([B-]2(c3ccccc3)[NH2+]CCO2)cc1 (stereo unspecified)	3.4 µM	5.01	4.88	4.9 µM	–
Cc1ccccc1[B-]1(c2ccccc2)[NH2+]CCO1 (stereo unspecified)	10 µM	4.17	4.51	9.9 µM	–
OB(c1ccc(F)cc1)c1ccc(F)cc1	26.6 µM	4.21	4.43	17.1 µM	–
Cc1ccc([B-]2(c3ccc(C)cc3)[NH2+]CCO2)cc1	1.6 µM	4.77	4.84	7.4 µM	–
OB1c2ccccc2CCc2ccccc21	33.3 µM	< 3.30	< 3.30	36.4 µM	–
CN(C)CCOC(c1ccccc1)c1ccccc1 [DIPHENHYDRAMINE]	> 500 µM	–	–	> 500 µM	inhibition [7]: inactive; inhibition [8]: inactive
Fc1ccc([B-]2(c3ccc(F)cc3)[NH2+]CCO2)cc1	9 µM	4.85	4.77	5.9 µM	–
c1ccc([B-]2(c3ccccc3)[NH2+]CCS2)cc1	51.8 µM	4.03	3.90	44.6 µM	–
c1ccc([B-]2(c3ccccc3)OC[C@H]3CCC[NH+]32)cc1 (stereo partly specified)	8 µM	4.51	4.73	10.1 µM	–
c1ccc([B-]2(c3ccccc3)[NH2+]CCCO2)cc1	7.9 µM	4.55	4.79	8.2 µM	–
c1ccc([B-]2(c3ccccc3)OCc3cccc[n+]32)cc1	10.7 µM	4.38	4.46	10.2 µM	–

Compound	IC50 (ORAI 1/2/3 [1])	pIC50 [2]	pIC50 [3]	IC50 (ORAI 1/2/3 [4])	further results
c1ccc([B-]2(c3cccnc3)[NH2+]CCO2)cc1 (stereo unspecified)	–	–	–	–	inhibition (ORAI 1/2/3 [5]): inactive; inhibition (ORAI 1/2/3 [6]): inactive; inhibition [7]: inactive; inhibition [8]: inactive
Cc1ccc(B(O)c2ccc(C)cc2)cc1	23 µM	4.54	4.73	25.9 µM	–
c1ccc([B-]2(c3ccccc3)[NH2+]CCO2)cc1	22.9 µM	4.61	4.68	11.9 µM	pIC50 [9]: 4.66
c1ccc([B-]2(c3ccccc3)OC[C@@H]3CCC[NH+]32)cc1 (stereo partly specified)	8.9 µM	4.55	4.73	10.2 µM	–
O=C1O[B-](c2ccccc2)(c2ccccc2)[NH2+][C@H]1CO	40.5 µM	4.69	4.44	9.8 µM	Stability [10]: Stable
c1ccc(OB(Oc2ccccc2)Oc2ccccc2)cc1	–	–	–	–	inhibition (ORAI 1/2/3 [5]): inactive; inhibition (ORAI 1/2/3 [6]): inactive; inhibition [7]: inactive; inhibition [8]: inactive
c1ccc(B(OB(c2ccccc2)c2ccccc2)c2ccccc2)cc1	11.4 µM	4.75	4.72	13.4 µM	–
O=C1O[B-](c2ccccc2)(c2ccccc2)[NH2+][C@H]1Cc1c[nH]c2ccccc12	6.9 µM	–	–	14.7 µM	inhibition [7]: inactive; inhibition [8]: inactive
CCCCc1ccc([B-]2(c3ccccc3)[NH2+]CCO2)cc1 (stereo unspecified)	3.5 µM	4.92	4.84	2.4 µM	–
OB(c1ccccc1)c1ccc(C(F)(F)F)cc1	–	4.90	4.95	–	–
c1ccc(-c2ccc([B-]3(c4ccccc4)[NH2+]CCO3)cc2)cc1 (stereo unspecified)	13.4 µM	4.29	4.14	7.7 µM	–
Fc1ccc([B-]2(c3ccccc3)[NH2+]CCO2)cc1 (stereo unspecified)	9.3 µM	4.47	4.73	9.8 µM	–
NCCOC(c1ccccc1)c1ccccc1	106 µM	< 3.30	3.80	184.2 µM	–
O=C1C[NH2+][B-](c2ccccc2)(c2ccccc2)O1	38.6 µM	4.51	4.89	11 µM	Stability [10]: Stable
OB(c1ccccc1)c1ccc(Cl)cc1	21.8 µM	4.92	5.01	6.4 µM	–
Cc1ccc([B-]2(c3ccccc3)[NH2+]CCO2)s1 (stereo unspecified)	30.9 µM	5.00	4.91	25.2 µM	Ratio IC50 (HEK293): 2.5
c1ccc([B-]2(c3ccccc3)Oc3cccc4ccc[n+]2c34)cc1	–	–	–	–	inhibition (ORAI 1/2/3 [5]): inactive; inhibition (ORAI 1/2/3 [6]): inactive; inhibition [7]: inactive; inhibition [8]: inactive
Cc1ccc([B-]2(c3ccccc3)[NH2+]CCO2)cc1 (stereo unspecified)	8.6 µM	4.89	4.72	2.7 µM	–
COc1ccc([B-]2(c3ccc(OC)cc3)[NH2+]CCO2)cc1	12.4 µM	4.05	< 4.00	25.8 µM	–
Ic1ccc([B-]2(c3ccccc3)[NH2+]CCO2)cc1 (stereo unspecified)	2.8 µM	5.28	5.27	7.2 µM	Ratio IC50 [11]: 4
OC(c1ccccc1)c1ccccc1 [DIPHENYLMETHANOL]	> 500 µM	–	–	> 500 µM	inhibition [7]: inactive; inhibition [8]: inactive
